Measurements reported in ChEMBL document CHEMBL3259731, “Design, synthesis, and biological evaluation of novel FAK scaffold inhibitors targeting the FAK-VEGFR3 protein-protein interaction” (Eur J Med Chem, 2014).
Counter-ions that a name gives are not always drawn. The source made the active and inactive calls. The calls are words filed in the database; no cut-off is given here.

Legend:
[1] = system: PANC-1; experiment: Cytotoxicity against human PANC1 cells transfected with retroviral expression vector pMSCV-LucSh assessed as growth inhibition at 50 uM after 72 hrs by MTS assay; assay type: functional, cell-based
Outline: (§1)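 Cells seeded at 5000/well, attached overnight, then given 50 µM of each analog for 72 h at 37 °C. MTS reagent added for about 1 h, absorbance read at 570 nm. Viability normalized to DMSO/untreated controls. Three independent experiments, each with 3–5 replicate wells per concentration. Cells kept in DMEM with 10% FBS.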

[2] = biological target: Focal adhesion kinase 1 (Homo sapiens, UniProt Q05397); experiment: Binding affinity to biotinylated human FAK FAT domain by biolayer interoferometry
Outline: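 Bio-layer interferometry on super streptavidin biosensor tips, pre-wetted in buffer for a baseline before FAT protein immobilization. Association and dissociation measured over 210 s at two small-molecule concentrations. Kon, Koff and Kd derived from the kinetic fits.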

[3] = system: C8161; experiment: Cytotoxicity against human C8161 cells assessed as growth inhibition at 50 uM after 72 hrs by MTS assay; assay type: functional, cell-based
Outline: (§2)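 MTS assay. Cells kept in DMEM with 10% FBS, plated at 5000 cells/well and left to attach overnight, then exposed to compound (screening at 50 µM) for 72 h at 37 °C. MTS reagent added for about 1 h, then absorbance read at 570 nm. Viability normalized to DMSO/untreated controls. Three independent experiments, 3–5 replicate wells per concentration.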

[4] = system: U-87MG ATCC; experiment: Cytotoxicity against human U87 cells assessed as growth inhibition at 50 uM after 72 hrs by MTS assay; assay type: functional, cell-based; outline: as §2
[5] = system: MDA-MB-231; experiment: Cytotoxicity against human MDA-MB-231 cells assessed as growth inhibition at 50 uM after 72 hrs by MTS assay; assay type: functional, cell-based; outline: as §2
[6] = system: MIA PaCa-2; experiment: Cytotoxicity against human MIAPaCa2 cells transfected with retroviral expression vector pMSCV-LucSh assessed as growth inhibition at 50 uM after 72 hrs by MTS assay; assay type: functional, cell-based; outline: as §1
[7] = system: A-375; experiment: Cytotoxicity against human A375 cells assessed as growth inhibition at 50 uM after 72 hrs by MTS assay; assay type: functional, cell-based; outline: as §2
[8] = biological target: T1, Focal adhesion kinase 1/vascular endothelial growth factor receptor 3 (Homo sapiens) (UniProt P35916+Q05397); experiment: Inhibition of FAK/VEGFR-3 interaction in human MIAPaCa2 cells transfected with retroviral expression vector pMSCV-LucSh assessed as decrease in levels of VEGFR3 and phosphorylated tyrosine residues associated with FAK protein after 24 hrs by immunoprecipitation assay; assay type: cell-based; conditions: MIA PaCa-2
Outline: (§3)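 Cells treated at increasing doses for 24 h, then lysed in NP40 buffer with inhibitors. 500 or 800 µg lysate precleared, then immunoprecipitated with FAK 4.47 or VEGFR3 9D9, with isotype IgG and no-antibody controls, overnight with Protein A/G beads at 4 °C. Immunoblotted for pan-phosphotyrosine (4G10), total FAK and total VEGFR3. Bands quantified by densitometry.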

[9] = biological target: T1, Focal adhesion kinase 1/vascular endothelial growth factor receptor 3 (Homo sapiens); experiment: Inhibition of FAK/VEGFR-3 interaction in human MIAPaCa2 cells transfected with retroviral expression vector pMSCV-LucSh assessed as decrease in levels of VEGFR3 and phosphorylated tyrosine residues associated with FAK protein after 24 hrs by densitometric analysis; assay type: cell-based; conditions: MIA PaCa-2; outline: as §3
[10] = system: MCF7; experiment: Cytotoxicity against human MCF7 cells overexpressing VEGFR-3/FAK assessed as inhibition of colony formation at >10 uM after 14 days by 1,9-dimethyl-methylene blue staining-based assay; assay type: functional, cell-based
Outline: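 Colony formation. 700 cells/well seeded with compound added immediately, then incubated at 37 °C for 10–14 days (legend: 14 days). Colonies stained for 1 h with 0.25% 1,9-dimethyl-methylene blue in 50% methanol, washed, dried and scanned. Duplicate wells, three independent experiments.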

[11] = biological target: T1, Focal adhesion kinase 1/vascular endothelial growth factor receptor 3 (Homo sapiens); experiment: Inhibition of FAK/VEGFR-3 interaction in human MIAPaCa2 cells transfected with retroviral expression vector pMSCV-LucSh assessed as reduction in VEGFR3 pan-phosphorylated tyrosine level after 24 hrs by immunoprecipitation assay; assay type: cell-based; conditions: MIA PaCa-2; outline: as §3
[12] = biological target: T1, Focal adhesion kinase 1/vascular endothelial growth factor receptor 3 (Homo sapiens); experiment: Inhibition of FAK/VEGFR-3 interaction in human MIAPaCa2 cells transfected with retroviral expression vector pMSCV-LucSh assessed as reduction in VEGFR3 pan-phosphorylated tyrosine level after 24 hrs by densitometric analysis; assay type: cell-based; conditions: MIA PaCa-2; outline: as §3
[13] = system: MIA PaCa-2; experiment: Cytotoxicity against human MIAPaCa2 cells transfected with retroviral expression vector pMSCV-LucSh assessed as inhibition of colony formation at >10 uM after 14 days by 1,9-dimethyl-methylene blue staining-based assay; assay type: functional, cell-based
Outline: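 700 cells/well seeded, and compound added at once at the specified concentrations. Incubated 10–14 days at 37 °C (figure legend gives 14 days). Colonies stained with 0.25% 1,9-dimethyl-methylene blue in 50% methanol for 1 h, washed, dried and scanned. Run in duplicate and repeated three times independently.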

T1 sequence (P35916 whole entry, looked up): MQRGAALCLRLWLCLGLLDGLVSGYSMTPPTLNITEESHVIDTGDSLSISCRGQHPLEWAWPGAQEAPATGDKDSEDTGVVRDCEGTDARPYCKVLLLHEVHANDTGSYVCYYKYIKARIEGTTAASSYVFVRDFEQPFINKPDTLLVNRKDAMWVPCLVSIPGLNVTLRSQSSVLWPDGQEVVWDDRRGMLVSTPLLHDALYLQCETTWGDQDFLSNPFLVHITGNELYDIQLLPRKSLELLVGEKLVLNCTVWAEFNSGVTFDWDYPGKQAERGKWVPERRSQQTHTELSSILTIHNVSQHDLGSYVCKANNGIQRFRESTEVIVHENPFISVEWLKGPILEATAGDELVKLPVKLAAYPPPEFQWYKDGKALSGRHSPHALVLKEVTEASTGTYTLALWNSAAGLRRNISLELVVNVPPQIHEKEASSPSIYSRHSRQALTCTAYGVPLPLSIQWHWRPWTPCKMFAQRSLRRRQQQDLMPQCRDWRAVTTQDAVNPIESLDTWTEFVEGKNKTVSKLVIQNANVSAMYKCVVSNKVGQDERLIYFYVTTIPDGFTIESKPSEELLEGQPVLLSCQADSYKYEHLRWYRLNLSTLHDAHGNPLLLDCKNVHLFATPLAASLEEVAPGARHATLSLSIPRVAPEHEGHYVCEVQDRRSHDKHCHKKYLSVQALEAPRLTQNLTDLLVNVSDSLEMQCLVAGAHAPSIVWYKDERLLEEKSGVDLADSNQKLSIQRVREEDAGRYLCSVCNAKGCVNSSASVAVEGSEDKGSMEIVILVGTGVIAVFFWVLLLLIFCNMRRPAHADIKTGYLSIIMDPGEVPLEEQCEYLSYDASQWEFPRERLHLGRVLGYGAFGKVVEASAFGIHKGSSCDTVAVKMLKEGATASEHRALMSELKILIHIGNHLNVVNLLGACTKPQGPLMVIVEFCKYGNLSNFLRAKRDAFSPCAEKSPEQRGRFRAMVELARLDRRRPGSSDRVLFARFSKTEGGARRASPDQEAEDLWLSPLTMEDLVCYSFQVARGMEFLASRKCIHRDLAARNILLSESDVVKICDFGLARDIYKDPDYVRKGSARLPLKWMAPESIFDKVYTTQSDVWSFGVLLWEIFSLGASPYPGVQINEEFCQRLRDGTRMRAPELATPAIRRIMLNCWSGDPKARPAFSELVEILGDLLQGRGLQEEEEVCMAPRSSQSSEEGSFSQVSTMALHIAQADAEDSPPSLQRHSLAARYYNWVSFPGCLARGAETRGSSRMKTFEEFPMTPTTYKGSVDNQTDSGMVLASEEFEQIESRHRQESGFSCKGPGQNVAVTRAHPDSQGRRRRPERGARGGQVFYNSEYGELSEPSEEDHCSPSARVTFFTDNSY
T1 sequence (Q05397 whole entry, looked up): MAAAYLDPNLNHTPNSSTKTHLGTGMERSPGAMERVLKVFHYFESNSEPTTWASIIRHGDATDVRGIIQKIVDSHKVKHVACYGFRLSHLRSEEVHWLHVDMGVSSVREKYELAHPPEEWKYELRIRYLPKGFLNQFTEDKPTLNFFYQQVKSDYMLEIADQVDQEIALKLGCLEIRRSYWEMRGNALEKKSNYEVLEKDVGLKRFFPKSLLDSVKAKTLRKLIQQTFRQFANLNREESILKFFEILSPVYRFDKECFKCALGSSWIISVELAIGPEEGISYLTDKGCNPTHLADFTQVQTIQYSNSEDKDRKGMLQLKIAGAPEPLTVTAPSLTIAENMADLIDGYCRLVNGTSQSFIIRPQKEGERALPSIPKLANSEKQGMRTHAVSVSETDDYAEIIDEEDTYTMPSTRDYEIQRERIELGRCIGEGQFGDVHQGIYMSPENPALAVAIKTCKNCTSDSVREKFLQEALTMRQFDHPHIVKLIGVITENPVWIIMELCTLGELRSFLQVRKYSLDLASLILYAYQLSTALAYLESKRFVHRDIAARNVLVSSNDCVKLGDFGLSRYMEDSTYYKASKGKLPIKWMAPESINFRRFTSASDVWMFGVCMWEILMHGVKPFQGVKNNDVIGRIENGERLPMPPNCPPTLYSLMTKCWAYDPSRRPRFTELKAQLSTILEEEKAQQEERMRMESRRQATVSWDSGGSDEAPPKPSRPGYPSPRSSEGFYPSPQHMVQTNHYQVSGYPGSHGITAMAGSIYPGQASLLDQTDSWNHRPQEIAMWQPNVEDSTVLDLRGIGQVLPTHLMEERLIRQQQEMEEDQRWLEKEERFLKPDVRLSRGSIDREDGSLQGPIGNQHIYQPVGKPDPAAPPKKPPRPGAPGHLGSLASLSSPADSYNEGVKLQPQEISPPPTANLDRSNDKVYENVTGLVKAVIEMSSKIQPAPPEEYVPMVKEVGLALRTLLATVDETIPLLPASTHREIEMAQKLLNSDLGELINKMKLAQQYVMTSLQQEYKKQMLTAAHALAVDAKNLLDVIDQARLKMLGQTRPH

Row | Structure (SMILES) | growth inhibition (GI) [1] | Activity [2] | growth inhibition (GI) [3] | growth inhibition (GI) [4] | growth inhibition (GI) [5] | growth inhibition (GI) [6] | growth inhibition (GI) [7] | inhibition [8] | Kd [2] [nM] | inhibition [9] | inhibition [10] | inhibition [11] | inhibition [12] | inhibition [13]
1 | CN(C)CCNc1ccccn1 | inactive | inactive | inactive | inactive | inactive | inactive | inactive |  |  |  |  |  |  | 
2 | CN(C)CCN(Cc1ccc(Cl)cc1)c1ccccn1 [CHLORPYRAMIN HYDROCHLORIDE] |  |  |  |  |  |  |  | Dose-dependent effect | 570 | Dose-dependent effect | Active | Dose-dependent effect | Dose-dependent effect | Active
3 | CCCCCCN(CCN(C)C)c1ccccc1 | inactive |  | inactive | inactive | inactive | inactive | inactive |  |  |  |  |  |  | 
4 | CCCCCCCCCCCCN(CCN(C)C)c1ccccn1 | Active |  | Active | Active | Active | Active | Active |  |  |  |  |  |  | 
